Measurements from the EternaBench riboswitch data.

Test system: MS2 coat protein
Experiment: apparent Kd, MS2 coat protein; higher = weaker binding; RNA-MaP array; FMN 200 µM where present
Method in brief: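 Designs were transcribed by stalled E. coli RNA polymerase on Illumina sequencing-chip clusters. They were titrated with SNAP-549-labelled MS2 coat protein from 0.7 or 1.5 nM, doubling to 3 µM, without and then with constant ligand. Buffer: 100 mM Tris-HCl pH 7.5, 80 mM KCl, 4 mM MgCl2, BSA, DTT, yeast tRNA, Tween-20. Green signal was normalised to red-channel RNA signal and control-cluster median Fmax. Apparent Kd is the median of filtered per-cluster binding-curve fits.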

[1] = designed as: OFF switch for flavin mononucleotide, no ligand
[2] = ligand present: flavin mononucleotide, designed as: OFF switch for flavin mononucleotide
[3] = designed as: ON switch for flavin mononucleotide, no ligand
[4] = ligand present: flavin mononucleotide, designed as: ON switch for flavin mononucleotide

Row | Sequence | apparent Kd [1] [nM] | apparent Kd [2] [nM] | apparent Kd [3] [nM] | apparent Kd [4] [nM]
1 | CCAUGGUGGGCAGGAUAUCGUCCAGCUUGCGGACGAGAAGGGCUCAAACAUGAGGAUCACCCAUGUGAAGAGCGGGUUGUCCAA | 24.6 | 146 |  | 
2 | AAGUCUGGACGAGGAUAUCAGUUGUAUCUGGCGUCAACAUGAGGAUCACCCAUGUUGCAAUAGGGUGAGAAGGCGUUUGGGCAA |  |  | 41.6 | 19.1
3 | CGUCUAUGCCAGAAGGCAUAAAACAUGAGGAUCACCCAUGUCAAAGACAUGAGGAUAUGGCAUAGACGAAAAGUGCGAAAGCAC |  |  | 17.9 | 4.97
4 | ACCAUUUACUAAUCCUCUAUACAUGAGGAUCACCCAUGUUAUGAGGAUAUCAUCGUUCGCCGCGUUGAGAAGGCAUAGCAUUCG | 16.3 | 25.9 |  | 
5 | GUGUAGAUAGGAUAUGCAUAGAGCUUACGAAAGUAGGCUCUACAUGAGGAUCACCCAUGUAGAAGGGUCUACAC | 27.9 | 21.2 |  | 
6 | UUAGGACGAAACAUGAGGAUCACCCAUGUGUUAUAAUUAAUAUAGGAUAUGUUUAUACUUUUUGGGCAGAAGGAUGAUAUUGCU |  |  | 19.8 | 16.8
7 | GGAUCGAGUGUGAGGAUAUGCUGGUCCUUGGAUCAGCAGAAGGCACAUGAGGAUCACCCAUGUGAAAACGGUCC | 26.6 | 189 |  | 
8 | AUCGUGAGUAAGGAUAUCACGCGACCCUUUCGGUGAGAAGGUGCCACAUGAGGAUCACCCAUGUGGGUCGUCGC | 15.6 | 15.9 |  | 
9 | AAUAUAAGAGCUGGUACUCAAAGAACAUGAGGAUCACCCAUGUAGGAUAUCAGCACGAUAAGUGCUGAGAAGGACAUCCAGCUC | 15.8 | 15.9 |  | 
10 | CCUAAGGAGACAGGAUAUAGCGUGGUGGCCGGGCUCCAACGGCGAGCGGCGCUAGAAGGGUCACUACAUGAGGAUCACCCAUGU |  |  | 10.2 | 10.9
11 | AGUAACAGAGGAUAUACUAUUUUAUGUGUUUGUUAUUUUAAACAUGAGGAUCACCCAUGUAGAAGGCUGAAUGA | 28.4 | 29.1 |  | 
12 | AAUUAUAUGUAGAAGGUACUAACAUAUGUGUUGUAAGGAUAUACCAAAUUAUUAGUUAUCAAGUUACAUGAGGAUCACCCAUGU |  |  | 12.3 | 7.36
13 | GUAUGGGUAGAAGGACAUGAGGAUCACCCAUGUUGUGUGUCUAAGGAUAUUAGAGAAGAUUGACGUAAGAAGGUAGAUGUGUGG | 94.2 | 80.8 |  | 
14 | UGUUGAUAGCAGAAGGACAUGAGGAUCACCCAUGUACGGAUACAAAUAUAUGUAGGAUAUGCUAUUGACUAAGAGUGAGCGUUC | 5.78 | 7.87 |  | 
15 | GCAGCGCUUGACAUGAGGAUCACCCAUGUUAGAUUGUUAUGUCAGGAUAUAGUCUAGAAACUAGACUAGAAGGGAUAUGCUGCU |  |  | 290 | 34.1
16 | UACAAUCUAUCUGAGGAUAUCAUGAUUAUAACAUGAGGAUCACCCAUGUGCAGGAAAACUGCAUAUGAGAAGGCAGAUAGAUUGU |  |  | 611 | 98
17 | AUUAAAACAUAGGAUAUCGAAUUUAUCAUUUAACGAGAAGGAUGAACAUGAGGAUCACCCAUGUGGUAUCAUGG | 361 | 207 |  | 
18 | UAGGAGUACGUAGGAUAUGUAGGAUAUUCCUACAUGAGGAUCACCCAUGUUAGCAUGGAAGAAGGACAGAAGGACGUGCUCCUU |  |  | 1090 | 16.1
19 | GUGAGUGAUAGAGGAUAUAUAGAGAGAGAGAGAAUAGAAGGCUAAACAUACAUGAACAUGAGGAUCACCCAUGUCACCCAUGUU |  |  | 37.6 | 42.2
20 | GUUAGACAUGAGGAUCACCCAUGUGAGGAUAUGAUGUGAAUAAAUAAUUAAUUAAGUAUCAGAAGGCACAUAUG | 129 | 149 |  | 
21 | UUUUAACAUGAGGAUCACCCAUGUGAGGAUAUCGAAAUUUAUAUUAAUAUUUAUAAUUCGAGAAGGCACAUUUU | 170 | 148 |  | 
22 | UUUAUGUCAGGAUAUACAUGAGGAUCACCCAUGUAUAUCUUAAAAUAUACAUGGGAAUGUAGAAGGGACCUCCU | 51 | 41 |  | 
23 | GUAGCAUACCGAGGAUAUUCAUAUCGGAAACGAACAUGAGGAUCACCCAUGUGGCGAAAGCCUUGGGAGAAGGCGGAAUGCUAC |  |  | 589 | 24.5
24 | AAGCACAGAGGAUAUACAAUCCUCAGUGGGUCUGGCGAGCCACAUGAGGAUCACCCAUGUAGAAGGCUGGGCUC | 11.8 | 14.6 |  | 
25 | ACAUGAGGAUCACCCAUGUAUUACAUGGUUAAGUUUAUUAACAGAAGGCGAAAAUACCAAUUGAUCGAGGAUAUGUAAUCAAUU | 33.8 | 43.2 |  | 
26 | GGCAAGUGAGGAUAUCACCACGGCGUGGGCACCACGGCCAGUGAGAAGGCACAUGAGGAUCACCCAUGUGAUCA | 88 | 541 |  | 
27 | UGCGCUGAGGGAGGAUAUGACAUGAGGAUCACCCAUGUGGUAGGUUUCUUGUCAGAAGGCCCGCAUGUACCGAAUUAGGUUCGU | 112 | 18.3 |  | 
28 | UGUAUGGACAGAGGAUAUACCGAUAGGAGAUACUAUCGACUAGUCCUCACAUGAGGAUCACCCAUGUAGAAGGCUGUCCAUACU | 25.2 | 179 |  | 

Row | Sequence | apparent Kd [1] [nM] | apparent Kd [2] [nM] | apparent Kd [3] [nM] | apparent Kd [4] [nM]
29 | CGAUAACAUAGUUAUCCGUAACGUACAUGAGGAUCACCCAUGUAGGAUAUGUUACUAAACUAGUAACAGAAGGACAUGAGUAUU | 54.9 | 315 |  | 
30 | GUCAGCUCGUGAGGAUAUACAACACUGCUUCGGCAGUGUAUUAAGAUCACAUGAGGAUCACCCAUGUAGAAGGCACGAGUUGAU | 13.9 | 276 |  | 
31 | UUUGGGUGGCUGGAGGAUAUUCUAGUGGUUACAUGAGGAUCACCCAUGUGUCGCGCGGUUCGCGAGGAGAAGGCUGGCGGCCGUU |  |  | 166 | 46.2
32 | ACAAAUCCUGACAUGAGGAUCACCCAUGUUAGAUUGUUAUGUCAGGAUAUUAUCUGGCAACCAGAUGAGAAGGGACGAUUUGUG |  |  | 722 | 64.7
33 | AGCAUGCAGUAGGAUAUCGAUCCGCAAUAUGAACGAGAAGGACUGACAUGAGGAUCACCCAUGUGCGUCCUAGG | 16.5 | 19.7 |  | 
34 | AUACAUGAGGAUCACCCAUGUGGAUCACCCAUGUAAGAUGGUAGAAGGAUGUUAUUAUUAUUUUCAUAGGAUAUACUAUUUAGU | 328 | 408 |  | 
35 | UGGUACUAGGGAGGAUAUGGGAAGAUACAUGAGGAUCACCCAUGUUUCAGAAUGCCGAGAGGCAACUAGAAGGCCCUAGUACCU |  |  | 59.7 | 6.38
36 | AGAAAACAUGAGGAUCACCCAUGUGAGGAUAUCGAUGUCCAAGGGCGGGUGCGGGACUCGAGAAGGCACUUGGA | 76 | 64.3 |  | 
37 | AAUGUCUGAGGAUAUCGUUUUUUGUACAUGAGGAUCACCCAUGUCCAAUUUUGUAUAUUACGAGAAGGCAGUGGAA | 14.9 | 22.4 |  | 
38 | AUUGUUUAUGUAGGAUAUGCCUGGCGUGCCUUUGCAGAAGGACAUGAGGAUCACCCAUGUAUUGCGGUCUGCGUUCAGAUCGCA | 33.2 | 44.3 |  | 
39 | GGUUGACAAAGUCAACCUUAACGAACAUGAGGAUCACCCAUGUAGGAUAUGCUACUCAAAGAGUAGCAGAAGGACAUGUGCCUU | 33 | 278 |  | 
40 | GUAGCAUUGAGAGGAUAUCCAUACCGGAAACGGACAUGAGGAUCACCCAUGUGGCGAAAGCCAUGGGAGAAGGCUCUAUGUUAC |  |  | 11.1 | 4.96
41 | ACUAGUUGGUAAGGAUAUCCUACACUAUUCUGACCCGUGCAAGCUACAUGAGGAUCACCCAUGUGGGAGAAGGUGCGUCAACGU | 11 | 10.6 |  | 
42 | ACAUGAGGAUCACCCAUGUGAACAUAGGAUAUUGGUGAUCAGGCGUGUUAUACAGGAUAUGUCUGCGAGAAGGGUGCACGUUGC |  |  | 676 | 231
43 | UGGUACAUCGGAGGAUAUCAUGUAGAGACAUGAGGAUCACCCAUGUCGAUGGAGACAUCGGAGAUUGAGAAGGCCGAUGUACCU |  |  | 109 | 22.2
44 | AAAUAAACUACCAUAAUAUCCUCACAUGAGGAUCACCCAUGUCAGGAUAUUUGUCCUAAAAGGACAGAGAAGGGACGUGGUAGA | 5.43 | 11.1 |  | 
45 | AAGCGAGGGACAGGAUAUGCGGCGAAACUCGCCGCAGAAGGGUCGACAUGAGGAUCACCCAUGUCCUUACGCUCCACGUAGUGG |  |  | 107 | 455
46 | AGAAGUUUGUAGAAGGACGACUAAUUUGUAUUCGUAGGAUAUACUAUUUACAUGAGGAUCACCCAUGUUUAAAUGGAACAAUGU | 7 | 10.2 |  | 
47 | AGAUCACAUGAGGAUCACCCAUGUCAGGAUAUCGACUGAACAGCUUCGGCUGUUCAGUCGAGAAGGGACAAUUA | 279 | 860 |  | 
48 | GACCUGACAUAAUAAUGUAGAAAUACAUGAGGAUCACCCAUGUAGGAUAUGCAGUGGAAUACACUGCAGAAGGACAUAGUCAGG | 15.9 | 22.9 |  | 
49 | AAGUAGGGAGGAUAUACAUAGAUACAGAUUCAUGUAGAACUACAUGAGGAUCACCCAUGUAGAAGGCCCUAAUA | 31.6 | 193 |  | 
50 | UGUGCGUUGAUCUUAGAUCGGAGUACAUGAGGAUCACCCAUGUAGGAUAUUCAAAGACGCAGAUAGAAGAAGGACAUAGGUUUC | 7.85 | 11.6 |  | 
51 | GAUUGGCGACAAUUACAUGAGGAUCACCCAUGUUGUAGUAUGCAGGAUAUGUGGUAUAUUAUUUAACAGAAGGGCAAUAAUUUU |  |  | 69.6 | 85.9
52 | UAAUAAAACGAUCGGCGAUCCAAACAUGAGGAUCACCCAUGUAGAAGGGACUCUACAAAGUAGAGUCAGGAUAUACGAGAUCGA | 11.9 | 208 |  | 
53 | GCCUCAUAGUAGAAGGGACUUAGGCAGUUAAGCAUCAUCUCCAUUUCACAUGAGGAUCACCCAUGUCAGGAUAUACUAAGAGGC | 9.39 | 24.5 |  | 
54 | GAGAGGUCAGGAUAUACGGAGAGAGGGAGUUGGUGAGGGUAACAUGAGGAUCACCCAUGUAGAAGGGACUAAGG | 27.6 | 30.1 |  | 
55 | AGCUAGGCAGGAUAUACGUAAAUGUCGAAAGACGUAUUGGGACAUGAGGAUCACCCAUGUAGAAGGGCCUAGCA | 31.6 | 165 |  | 
